Where a SMILES comes first, the peptide text is derived from it.
What was measured:
[1] = biological target: T1, Substance-K receptor (Rattus norvegicus, UniProt P16610); experiment: Inhibition of eledoisin binding to NK-2 receptor in rat vas deferens
T1 sequence (P16610 whole entry): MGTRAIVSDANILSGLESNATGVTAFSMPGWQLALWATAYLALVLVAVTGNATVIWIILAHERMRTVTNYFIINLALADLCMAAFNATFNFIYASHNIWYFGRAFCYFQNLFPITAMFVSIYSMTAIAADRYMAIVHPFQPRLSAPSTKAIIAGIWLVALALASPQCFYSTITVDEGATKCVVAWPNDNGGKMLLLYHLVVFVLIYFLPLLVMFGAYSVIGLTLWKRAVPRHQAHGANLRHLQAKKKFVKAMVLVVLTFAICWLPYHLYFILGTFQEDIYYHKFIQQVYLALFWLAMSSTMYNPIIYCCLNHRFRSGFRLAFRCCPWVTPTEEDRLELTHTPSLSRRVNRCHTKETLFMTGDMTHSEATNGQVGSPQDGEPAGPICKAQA
In short: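 Vas deferens from Sprague-Dawley rats (200–300 g), electrically stimulated contractions with supramaximal rectangular bipolar pulses. Eledoisin log dose-response curves; antagonism taken from rightward shift. pA2 by Schild regression over three or more antagonist concentrations, or apparent pA2 from one antagonist concentration via the standard Schild equation assuming unit slope.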

[2] = biological target: Substance-P receptor (Cavia porcellus, UniProt P30547); experiment: Tested for antagonist activity toward NK-1 receptor in guinea pig ileum against the agonist eledoisin (mean +/-, n=4)
Sequence of Substance-P receptor (P30547 whole entry): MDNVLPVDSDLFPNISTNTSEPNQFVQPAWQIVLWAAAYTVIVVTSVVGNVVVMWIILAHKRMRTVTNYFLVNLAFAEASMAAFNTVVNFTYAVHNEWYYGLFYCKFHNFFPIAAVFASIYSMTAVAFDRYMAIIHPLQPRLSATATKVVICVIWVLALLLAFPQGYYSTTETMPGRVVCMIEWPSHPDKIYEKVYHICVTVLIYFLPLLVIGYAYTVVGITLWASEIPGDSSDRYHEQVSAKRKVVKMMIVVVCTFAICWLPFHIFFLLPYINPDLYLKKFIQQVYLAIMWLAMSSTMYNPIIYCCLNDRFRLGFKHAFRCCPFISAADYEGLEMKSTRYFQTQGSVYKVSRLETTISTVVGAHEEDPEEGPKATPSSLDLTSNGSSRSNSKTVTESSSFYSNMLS
In short: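 Guinea pig (male Dunkin-Hartley, 300–400 g) small-intestine longitudinal muscle, isometric contraction in Krebs-Henseleit at 37 °C with atropine, mepyramine, methysergide (each 5 μM) and indomethacin (1 μM). Antagonism measured as rightward shift of log dose-response curves to eledoisin. pA2 from Schild regression (least squares, three or more antagonist concentrations, three or more observations each), or apparent pA2 at a single concentration assuming unit slope (mean of 3–4 observations).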

[3] = biological target: T2, Neuromedin-K receptor (Rattus norvegicus, UniProt P16177); experiment: Tested for antagonist activity toward NK-3 receptor in rat portal vein against the agonist eledoisin (mean +/-, n=4)
T2 sequence (P16177 whole entry): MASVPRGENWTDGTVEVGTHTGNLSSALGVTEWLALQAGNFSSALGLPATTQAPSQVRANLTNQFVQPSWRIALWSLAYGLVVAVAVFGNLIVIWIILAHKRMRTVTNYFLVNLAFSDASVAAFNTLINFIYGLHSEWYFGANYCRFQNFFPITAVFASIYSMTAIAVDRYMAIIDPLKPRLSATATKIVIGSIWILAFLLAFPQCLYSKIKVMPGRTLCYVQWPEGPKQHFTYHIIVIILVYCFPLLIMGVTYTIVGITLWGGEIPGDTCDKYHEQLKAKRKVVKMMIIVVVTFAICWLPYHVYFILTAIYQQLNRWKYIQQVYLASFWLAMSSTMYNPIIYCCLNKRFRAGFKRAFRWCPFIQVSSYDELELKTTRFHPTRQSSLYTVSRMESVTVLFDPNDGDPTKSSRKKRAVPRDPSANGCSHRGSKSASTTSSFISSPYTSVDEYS
In short: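 Rat portal vein longitudinal strips; frequency and amplitude of myogenic contractions recorded. Antagonist activity derived from rightward shift of eledoisin log dose-response curves. pA2 by Schild regression, least squares, three or more antagonist concentrations, or apparent pA2 at a single antagonist concentration assuming unit slope (mean of three or four observations).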

| Compound | Kd [1] [µM] | Kd [2] [µM] | Kd [3] [µM] |
| --- | --- | --- | --- |
| CSCC[C@H]1NC(=O)[C@H](CC(C)C)NC(=O)[C@@H]2CCCN2C(=O)[C@H](Cc2ccccc2)NC(=O)[C@@H](Cc2c[nH]c3ccccc23)NC(=O)[C@H](CCC(N)=O)NC1=O | 15.8 |  |  |
| CSCC[C@@H]1NC(=O)[C@H](CC(C)C)NC(=O)[C@H](Cc2ccccc2)NC(=O)[C@H](Cc2c[nH]c3ccccc23)NC(=O)[C@H](CCC(N)=O)NC1=O (cyclo(FLMQW)) | 0.631 |  |  |

The next lines start with the values.

| Kd [1] [µM] | Kd [2] [µM] | Kd [3] [µM] | Compound |
| --- | --- | --- | --- |
| 20 |  |  | CSCC[C@H]1NC(=O)[C@H](CC(C)C)NC(=O)[C@H]2CCCN2C(=O)[C@H](Cc2ccccc2)NC(=O)[C@@H](Cc2c[nH]c3ccccc23)NC(=O)[C@H](CCC(N)=O)NC1=O |
| 0.00794 | 2 | 7.94 | CSCC[C@@H]1NC(=O)[C@H](CC(C)C)NC(=O)CNC(=O)[C@H](Cc2ccccc2)NC(=O)[C@H](Cc2c[nH]c3ccccc23)NC(=O)[C@H](CCC(N)=O)NC1=O (cyclo(FGLMQW)) |
| 15.8 |  |  | CSCC[C@H]1NC(=O)[C@H](CC(C)C)N2C=CC(NC(=O)[C@H](Cc3ccccc3)NC(=O)[C@@H](Cc3ccccc3)NC(=O)C(CCC(N)=O)NC1=O)C2=O (some centres not stated) |

Source: BindingDB's records for doi:10.1021/jm00053a001 (Merck Sharp and Dohme Research Laboratories, 1993)
